Published values from different studies.
Target: Interleukin-1 receptor-associated kinase 4 (IRAK4, Homo sapiens, UniProt Q9NWZ3)

SMILES	assay	setting	endpoint	result
CCC(=O)N[C@H]1CC[C@@H](C(=O)N(C)c2ccc(-c3nc4ccccc4o3)cc2)C1	cell-free assay, competition with immobilised ligand	1 µM	remaining binding	87%
CN(C)C1CCN(CC#Cc2nn(C3CCCC3)c3nc(NCc4ccccc4)ncc23)C1 (centres unmarked)	enzyme activity, inhibitor, FRET	10 µM	inhibition	0%
Oc1cccc(-c2nc(N3CCOCC3)c3oc4ncccc4c3n2)c1	cell-free assay	0.5 µM	remaining signal	104%
CSc1nc(C)c(-c2ccnc(Nc3ccc(N4CCOCC4)cc3)c2)[nH]1	enzyme activity, inhibitor	10 µM	inhibition	45.8%
Cc1sc(C(=O)NC2COC2)cc1-n1cc(NC(=O)Nc2c(F)cccc2Cl)cn1	enzyme activity, inhibitor	10 µM	remaining activity	103%
Nc1cnc(N2CCc3cc(S(=O)(=O)Nc4c(F)cc(Cl)cc4F)cc(N4CCCC4=O)c32)nc1	cell-free assay, competition with immobilised ligand	1 µM	remaining binding	100%
CC(C)(C)c1nc2c(s1)c1nc(N)ncc1c1ccc(NS(=O)(=O)c3c(F)cccc3F)c(F)c12	enzyme activity, inhibitor, radiometric	1 µM	remaining activity	90%
C=CC(=O)Nc1cc(Nc2nccc(Nc3cc(Cl)c(F)cc3C(C)(C)O)n2)c(OC)cc1N1CC[C@@H](N(C)C)C1	enzyme activity, inhibitor	1 µM	inhibition	24%
COc1cc(Cl)c(C(=O)N[C@@H](CN[C@H]2CC[C@@H](N)CC2)Cc2ccc(C#N)cc2)cc1-c1ccc(CN[C@H](C)c2ccc(C)cc2)o1	enzyme activity, inhibitor	1 µM	remaining activity	89%
CC1=C(C#N)C(c2ccc3c(c2)c(NC(=O)c2ccccc2C)nn3C)C(C#N)=C(C)N1	cell-free assay, competition with immobilised ligand	1 µM	remaining binding	7.5%
Cc1cnc(NC2CCOCC2)nc1-n1cnc(C(=O)NC(CN)c2cc(F)cc(Cl)c2)c1 (centres unmarked)	enzyme activity, inhibitor, radiometric	1 µM	remaining activity	104%
COc1cc2c(Nc3ccc(Br)cc3F)ncnc2cc1OCC1CCN(C)CC1	cell-free assay	0.5 µM	remaining signal	35.3%
FC(F)(F)Oc1cccc(-c2cnc3ccc(-c4ccncc4)nn23)c1	enzyme activity, inhibitor, radiometric	1 µM	activity vs control	12%
Cn1c(=O)n(-c2ccc(C(C)(C)C#N)cc2)c2c3cc(-c4cnc5ccccc5c4)ccc3ncc21	enzyme activity, inhibitor	10 µM	remaining activity	78%
N#Cc1ccc(Nc2ccc3[nH]c(=O)[nH]c3c2)c(Cl)c1	cell-free assay, competition with immobilised ligand	1 µM	remaining binding	100%
CCN(CC)CCNC(=O)c1c(C)[nH]c(/C=C2\C(=O)Nc3ccc(F)cc32)c1C	enzyme activity, inhibitor	10 µM	inhibition	89%
N#CC1(c2ccccn2)CCN(Cc2cc(C(=O)N3CCCC3)c(=O)n3ccccc23)CC1	cell-free assay, competition with immobilised ligand	1 µM	remaining binding	100%
Cc1cc(NC(=O)c2cccc3cc(-c4cccc5[nH]nc(N)c45)ccc23)ccc1F	enzyme activity, inhibitor	0.1 µM	activity vs control	99%
CNC(=O)c1ccc(Nc2ncc(C(F)(F)F)c(NCc3nccnc3N(C)S(C)(=O)=O)n2)cc1	cell-free assay, competition with immobilised ligand	0.1 µM	remaining binding	92%
Cc1ccc(NC(=O)c2ccc(C)c(C(F)(F)F)c2)cc1C#Cc1nn(C2CCC(O)CC2)c2ncnc(N)c12 (centres unmarked)	cell-free assay	10 µM	remaining signal	101%
